# Source: PubChem
# This is a sample that favours compounds with a hit; in the whole collection about 0.89% have one here.
# Arr AP2 block: inhibitors of human beta-arrestin and AP2 interaction; FITC-arrestin peptide / GST-AP2 beads, flow cytometry; AP2 beta2 appendage carries R879A mutation; 340,000 tested, 0.31% active; AID 504490; inhibition, % at 10 µM;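 active means inhibition above a set limit, near 3 SD of compounds lacking own fluorescence, cut at about 54% in these data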
#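 System: GST-AP2 R879A bound to glutathione beads, E. coli-expressed. Also added: 50 nM FITC-arrestin peptide. Schedule: compound with beads 12 min RT, then probe 1 h RT. Signal: bead flow cytometry, FITC channel. Read-out basis: percent response.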
# V-ATPase pH: alters yeast V-ATPase proton transport; S. cerevisiae, pHLuorin cytosolic pH fluorescence; AID 504577; 350,000 tested, 0.37% active; response, % at 10 µM; in the data active means response mostly above about 7.3%, no sharp cut-off; inactive means mostly below about 5.4%; further: actives read high
# T cell HTS: T cell immune modulation candidate. 2C CD8+ T cell-vesicle binding, flow cytometry; hits give low values. response (vesicle binding), % at 7 µM. 330,000 tested, 0.068% active;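 active means response, share of CD8 T cells binding vesicles, and their 90th percentile fluorescence all below set limits, cut at about 80% in these data, passing the limit was not always enough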;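 further: values below 100% mean blocked vesicle binding to the CD8+ T cells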
#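 Assay system – 2C mouse CD8+ T cells · Also added – QL9-loaded Drosophila micro-vesicles · Timing – Cell–vesicle co-incubation 1.5 h at 37 °C, staining 20 min on ice · Signal – flow cytometry of vesicle-bound cells · Measure – percent CD8+ FL2 mean versus row control · Controls – Peptide-free naked vesicles (low) and QL9 vesicles with 0.7% DMSO vehicle (high)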
# NTR1 agonist: agonists of human neurotensin receptor NTR1; NTR1-U2OS beta-arrestin-GFP spot imaging, agonist mode; activation, % at 20 µM; 330,000 tested, 0.17% active; AID 493036;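 active means activation at or above 40% of the spot to cytoplasm intensity ratio, with at least 20 cells analyzed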
# MIN6 prolif: MIN6 beta-cell proliferation induction. MIN6 cells proliferation, ATPlite luminescence, 48 h; cells starved in 0.2% serum; 100% = growth in 10% serum. proliferation, % at 10 µM. 330,000 tested, 0.29% active. AID 2380;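 active means compounds whose signal lies at least 3.5 SD above the mean of all wells on their plate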
# XiGFP reactiv: activators of X-chromosome reactivation in mouse fibroblasts; XiGFP mouse fibroblasts, % GFP-positive cells imaging, 3 d; cells co-treated with 5-aza-dC sensitizer; scaled so ellipticine positive control = 100%; activation, % at 7.58 µM; 360,000 tested, 0.055% active;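 active means mean normalized replicate activation at least 10% and every replicate at or above 10%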
#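 System: SV40-immortalized XiGFP fibroblast cells, line 68-5-11 / Incubation: 3-day compound exposure, then 15 min fixation at room temperature / Compound: single concentration per compound, delivered by pin transfer / Buffer or medium: DMEM plus 5-aza-dC sensitizer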
# Arr AP2 CP1: blocks beta-arrestin peptide binding to human AP2. shares compounds with Arr AP2 block. GST-AP2 beads, FITC arrestin peptide binding, flow cytometry; GST-fused beta2-adaptin appendage, R879A mutant. inhibition, % at 10 µM. 1,300 tested, 2% active. AID 504908;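 active means inhibition above a set limit, roughly 3 SD of non-fluorescent compound noise, cut at about 38% in these data; inactive means inhibition at or below that limit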;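 further: loss of bead fluorescence from 50 nM FITC arrestin peptide bound to appendage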
# Target sequence (P63010 whole entry, looked up, the tested form may be a part, one chain of several): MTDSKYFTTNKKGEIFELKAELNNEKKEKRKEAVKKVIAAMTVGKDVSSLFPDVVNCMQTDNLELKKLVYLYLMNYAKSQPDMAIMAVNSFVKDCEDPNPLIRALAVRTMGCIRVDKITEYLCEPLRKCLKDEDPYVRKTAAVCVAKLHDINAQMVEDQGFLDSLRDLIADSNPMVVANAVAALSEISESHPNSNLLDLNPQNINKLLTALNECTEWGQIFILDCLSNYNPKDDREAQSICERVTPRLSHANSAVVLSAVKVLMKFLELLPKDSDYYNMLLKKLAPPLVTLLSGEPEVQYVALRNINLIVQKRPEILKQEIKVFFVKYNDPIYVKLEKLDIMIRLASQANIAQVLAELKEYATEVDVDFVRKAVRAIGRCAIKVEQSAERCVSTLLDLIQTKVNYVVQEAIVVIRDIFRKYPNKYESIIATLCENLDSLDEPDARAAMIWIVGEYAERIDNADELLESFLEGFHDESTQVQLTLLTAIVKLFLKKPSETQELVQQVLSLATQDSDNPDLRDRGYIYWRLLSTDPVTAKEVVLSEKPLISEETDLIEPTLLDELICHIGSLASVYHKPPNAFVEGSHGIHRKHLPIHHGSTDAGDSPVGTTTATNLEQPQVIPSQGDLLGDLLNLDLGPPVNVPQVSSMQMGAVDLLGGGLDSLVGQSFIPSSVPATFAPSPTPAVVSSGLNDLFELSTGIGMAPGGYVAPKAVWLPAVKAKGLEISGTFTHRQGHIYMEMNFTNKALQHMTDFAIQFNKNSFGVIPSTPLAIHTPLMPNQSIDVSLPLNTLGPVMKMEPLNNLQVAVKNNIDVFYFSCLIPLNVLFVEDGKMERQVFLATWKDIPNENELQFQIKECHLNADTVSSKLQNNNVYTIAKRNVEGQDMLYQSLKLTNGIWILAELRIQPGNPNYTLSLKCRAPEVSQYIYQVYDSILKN
# GST GSH counter: counter-screen for beta-arrestin AP2 inhibitors: GST-GSH bead binding; shares compounds with Arr AP2 block; GST-fluorescein binding to GSH beads, fluorescence; inhibition, % at 10 µM; 1,300 tested, 2% active;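 active means inhibition above 50%, about 3 SD of the inhibition seen with non-fluorescent compounds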;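 further: fluorescein maleimide labelled GST captured on 4 micron glutathione beads; higher means more loss of bead fluorescence from quenching or blocked binding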
# Hits are given with their value; i = inactive; nt = no result shown.
SMILES,Arr AP2 block,V-ATPase pH,T cell HTS,NTR1 agonist,MIN6 prolif,XiGFP reactiv,Arr AP2 CP1,GST GSH counter
COc1ccc(CCNC(=O)CSc2nnc(-c3cccc(C)c3)o2)cc1OC,i,i,i,i,i,nt,nt,nt
N#Cc1c(SCC(=O)Nc2ccccc2)nsc1SCC(=O)Nc1ccccc1,108.7,i,i,i,i,i,i,i
O=C(CCNC(=O)C1CCN(S(=O)(=O)c2ccccc2)CC1)NCc1ccc(Cl)cc1,62.9,i,i,i,i,i,i,i
COc1cc(OC)c(NC(=O)CC(C)=O)cc1Cl,i,i,i,i,i,i,i,i
Cc1ccc(S(=O)(=O)NCCC(=O)N2CCCCCCC2)cc1C,i,i,i,i,i,i,nt,nt
CCOC(=O)c1sc2ncn(CC(=O)Nc3cc(C)on3)c(=O)c2c1C,63,i,i,i,i,i,i,i
C[C@H](NC(=O)[C@H]1[C@H](CO)[C@H]2Cn3c(cccc3=O)[C@@H]1N2CCC(F)(F)F)c1ccccc1,nt,nt,nt,nt,nt,i,nt,nt
CN1[C@@H]2Cn3c(ccc(-c4ccccc4)c3=O)[C@H]1[C@@H](C(=O)NC1CCCCC1)[C@@H]2CO,nt,nt,nt,nt,nt,i,nt,nt
C[C@H]1CC=CC[C@H](c2ccccc2)NC(=O)[C@@H](Cc2ccccc2)N(C)C(=O)c2ccccc2O1 (mixture of isomers),nt,nt,nt,nt,nt,i,nt,nt
CN(C)S(=O)(=O)c1ccc(Cl)c(NC(=O)COC(=O)C2CSC3(C)CCC(=O)N23)c1 (centres undefined),i,i,i,i,i,i,i,i
Nc1nnc(SCC(=O)OCC(=O)Nc2ccccc2F)s1,57.0,i,i,i,i,i,i,i
CCN1/C(=C/c2ccc3cc(C)ccc3[n+]2CC)Sc2ccc3sccc3c21,75,i,i,i,i,nt,43,140
CCOC(=O)C1CCN(c2cc3c(cc2NC(=O)c2ccccc2)n(C)c(=O)n3C)CC1,i,i,i,i,i,i,i,i
C[C@@H]1CCCCO[C@@H](CN(C)C(=O)Nc2ccccc2)[C@@H](C)CN([C@H](C)CO)C(=O)c2cc(NC(=O)Nc3ccc4c(c3)OCO4)ccc2O1,nt,nt,nt,nt,nt,i,nt,nt
CO[C@H]1CN(C)C(=O)c2cc(NC(=O)C3CC3)ccc2OC[C@H](C)N(CC2CC2)C[C@@H]1C,nt,nt,nt,nt,nt,i,nt,nt
O=C(N/N=C\c1cccc([N+](=O)[O-])c1O)C1COc2ccccc2O1 (centres undefined),i,i,i,nt,nt,i,nt,nt
COc1ccc(N2C(=O)CSC2c2ccc3c(c2)OCO3)cc1 (centres undefined),61,i,i,i,i,nt,i,i
NS(=O)(=O)c1ccc(NC(=O)C2C3C=CC(C3)C2C(=O)O)cc1 (centres undefined),58,i,i,i,i,i,i,i
COc1cc2c(cc1NC(=O)C(C)NCc1ccccc1)oc1ccccc12 (centres undefined),i,i,i,i,i,i,i,i
CC(=O)N(C)C[C@H]1Oc2c(NC(=O)NC(C)C)cccc2C(=O)N(C)C[C@H]1C,nt,nt,nt,nt,nt,i,nt,nt
CC1CCCN(C(=O)CN2C(=O)C(C)Oc3ccccc32)C1 (centres undefined),i,i,i,i,i,i,nt,nt
Cc1ccc(CNC(=O)CS(=O)(=O)c2cn(CC(=O)N3CCOCC3)c3ccccc23)cc1,60,i,i,i,i,i,i,i
Cc1cccc2sc(NNC(=O)c3ccc(S(=O)(=O)N4CCc5ccccc5C4)cc3)nc12,i,i,i,i,i,i,nt,nt
O=C(Nc1cccc(F)c1)Nc1cnccn1,i,i,i,i,i,i,i,i
CC(=O)Nc1ccc(NC(=O)CCCSc2nc3ccccc3[nH]2)cc1,i,i,i,i,i,i,nt,nt
SMILES,Arr AP2 block,V-ATPase pH,T cell HTS,NTR1 agonist,MIN6 prolif,XiGFP reactiv,Arr AP2 CP1,GST GSH counter
COC(=O)c1c(-c2ccc(OC)cc2)sc2ccc(N3CCOCC3)cc12,i,i,i,i,i,i,nt,nt
COc1ccc(C#Cc2ccc3c(c2)[C@H]2[C@H](CCN2C(=O)c2ccccn2)[C@@H](CO)N3)cc1,nt,nt,nt,nt,nt,i,nt,nt
O=C(Nc1ccc(Br)cc1)c1cccc2c1C(=O)N(C1CCCCC1)C2,i,i,i,i,i,i,nt,nt
CCCNC(=O)N1C[C@H](O)COC[C@@H]2O[C@H](CC(=O)N[C@H]3CCN(Cc4ccccc4)C3)CC[C@H]21,nt,nt,nt,nt,nt,i,nt,nt
COc1ccccc1NC(=O)N[C@@H]1CC[C@@H](CCNC(=O)Cc2ccccn2)O[C@H]1CO,nt,nt,nt,nt,nt,i,nt,nt
COCCNC(=O)C[C@H]1CC[C@@H]2[C@H](COC[C@@H](O)CN2Cc2cccc(-c3ccncc3)c2)O1,nt,nt,nt,nt,nt,i,nt,nt
O=C(O)c1cc2nc(-c3ccccc3)cc(-c3ccccc3)n2n1,67.6,i,i,i,i,i,i,i
COc1ccc(-c2nc(CCl)cs2)cc1OC,54,i,i,i,i,i,i,i
C/C=C/c1ccc2c(c1)O[C@H](CN(C)C(=O)Cc1cccnc1)[C@H](C)CN([C@H](C)CO)S2(=O)=O,nt,nt,nt,nt,nt,i,nt,nt
Cc1cc(NC(=O)COC(=O)C2CSC3(C)CCC(=O)N23)ccc1Br (centres undefined),i,i,i,i,i,i,i,i
CC12CCC(=O)N1C(C(=O)OCC(=O)Nc1ccc(Cl)c(Cl)c1)CS2 (centres undefined),i,i,i,i,i,i,i,i
O=C1N[C@@H](Cc2ccccc2)COCc2cnnn2CC[C@@H]1Cc1cccc(F)c1,nt,nt,nt,nt,nt,i,nt,nt
COc1ccc2c3c(n(C)c2c1)[C@H](CO)N(S(C)(=O)=O)CC31CN(C(=O)C2CC2)C1,nt,nt,nt,nt,nt,i,nt,nt
CCC(=O)N1CC2(C1)CN(C(=O)CN1CCOCC1)[C@H](CO)c1c2c2ccc(OC)cc2n1C,nt,nt,nt,nt,nt,i,nt,nt
O=C(c1cc2ccccc2o1)N1CCN(c2ccccn2)CC1,59,i,i,i,i,i,i,i
COc1ccc(S(=O)(=O)NCCC(=O)N2CCCC2)cc1N(C)S(C)(=O)=O,56,i,i,i,i,i,i,i
Cc1cccc(C)c1NC(=S)Nc1ccc(F)cc1,57,i,nt,i,i,i,i,i
COC(=O)C1=C(C(C)=O)C(c2ccc(C(=O)OC)cc2)n2nnnc2N1 (centres undefined),100,i,i,i,i,nt,i,i
Cc1ccc(C)c(N2CCN(C3CCCCC3NS(=O)(=O)c3ccccc3)CC2)c1 (centres undefined),56.8,i,i,i,i,nt,i,i
